According to ChEMBL document CHEMBL4342472, “Investigation of Inactive-State κ Opioid Receptor Homodimerization via Single-Molecule Microscopy Using New Antagonistic Fluorescent Probes” (J Med Chem, 2020):
Calls of active or inactive are those of the source. The rule behind the calls is not given here.

What was measured:
[1] = target: T1, Kappa-type opioid receptor (Homo sapiens, UniProt P41145); experiment: Binding affinity to recombinant human KOR transiently expressed in CHOK1 cells measured after 20 mins by TIRF microscopic analysis; type: cell-based
T1 sequence (P41145 whole entry): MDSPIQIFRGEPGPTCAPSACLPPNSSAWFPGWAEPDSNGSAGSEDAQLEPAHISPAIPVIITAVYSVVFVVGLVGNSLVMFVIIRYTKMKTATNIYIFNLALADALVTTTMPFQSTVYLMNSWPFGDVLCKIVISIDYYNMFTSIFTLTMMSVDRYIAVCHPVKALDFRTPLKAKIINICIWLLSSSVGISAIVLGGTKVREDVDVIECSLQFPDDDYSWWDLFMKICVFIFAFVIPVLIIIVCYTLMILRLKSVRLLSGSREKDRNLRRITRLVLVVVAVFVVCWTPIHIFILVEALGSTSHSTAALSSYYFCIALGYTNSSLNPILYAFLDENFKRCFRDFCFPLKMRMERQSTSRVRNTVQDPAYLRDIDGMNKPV
Procedure, shortened: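 Saturation binding on CHO-K1 cells transiently expressing human KOR (24 h post-transfection): 20 min incubation at 37 °C with each ligand concentration in complete medium, one wash in HEPES buffer pH 7.3, TIRF imaging. Mean whole-cell intensity (>30 cells per concentration), normalized to highest concentration, fitted by nonlinear regression for Kd; three replicates.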

[2] = species: Homo sapiens; experiment: Selectivity ratio of Ki for displacement of [3H]-diprenorphine from recombinant human MOR transiently expressed in HEK293 cell membranes to Ki for displacement of [3H]-diprenorphine from recombinant human KOR transiently expressed in HEK293 cell membranes
Procedure, shortened: (§1)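 Membranes from HEK293T cells transiently transfected with human DOR, KOR or MOR; [3H]diprenorphine final 0.3 nM (DOR, KOR) or 0.2-0.3 nM (MOR) with varying competitor, 60 min at 37 °C in Tris/MgCl2/EDTA buffer pH 7.4. Nonspecific binding with 10 μM naloxone; IC50 by nonlinear regression converted to Ki via Cheng-Prusoff; selectivity as Ki ratio.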

[3] = target: T1, Kappa-type opioid receptor; experiment: Partial agonist activity at EA-tagged beta-arrestin2 fused KOR (unknown origin) stably expressed in HEK293 cells assessed as induction of beta-arrestin2 recruitment measured after 300 mins by chemiluminescence assay; type: cell-based
Procedure, shortened: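 PathHunter: HEK-293 cells stably expressing EA-tagged β-arrestin-2, transiently transfected with ProLink-tagged KOR-PK2; plated after 24 h, held a further 24 h at 37 °C. Compounds 1 pM to 10 μM final, 300 min at 37 °C, then detection mix 60 min at room temperature; chemiluminescence normalized to basal and dynorphin A maximum, nonlinear regression.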

[4] = target: Mu-type opioid receptor (Homo sapiens, UniProt P35372); experiment: Displacement of [3H]-diprenorphine from recombinant human MOR transiently expressed in HEK293 cell membranes measured after 60 mins; procedure, shortened: as §1
Mu-type opioid receptor, sequence (P35372 whole entry): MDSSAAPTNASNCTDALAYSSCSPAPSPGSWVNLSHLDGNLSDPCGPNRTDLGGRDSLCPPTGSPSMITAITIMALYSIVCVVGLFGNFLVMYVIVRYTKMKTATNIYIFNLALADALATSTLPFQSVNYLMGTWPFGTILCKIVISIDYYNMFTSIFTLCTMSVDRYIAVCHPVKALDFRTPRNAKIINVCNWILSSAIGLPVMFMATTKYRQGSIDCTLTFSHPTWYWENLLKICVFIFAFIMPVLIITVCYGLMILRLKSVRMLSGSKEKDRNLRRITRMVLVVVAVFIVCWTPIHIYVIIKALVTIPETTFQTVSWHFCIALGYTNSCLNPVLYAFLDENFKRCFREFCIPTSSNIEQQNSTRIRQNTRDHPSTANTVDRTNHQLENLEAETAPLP

[5] = target: Delta-type opioid receptor (Homo sapiens, UniProt P41143); experiment: Displacement of [3H]-diprenorphine from recombinant human DOR transiently expressed in HEK293 cell membranes measured after 60 mins; procedure, shortened: as §1
Delta-type opioid receptor, sequence (P41143 whole entry): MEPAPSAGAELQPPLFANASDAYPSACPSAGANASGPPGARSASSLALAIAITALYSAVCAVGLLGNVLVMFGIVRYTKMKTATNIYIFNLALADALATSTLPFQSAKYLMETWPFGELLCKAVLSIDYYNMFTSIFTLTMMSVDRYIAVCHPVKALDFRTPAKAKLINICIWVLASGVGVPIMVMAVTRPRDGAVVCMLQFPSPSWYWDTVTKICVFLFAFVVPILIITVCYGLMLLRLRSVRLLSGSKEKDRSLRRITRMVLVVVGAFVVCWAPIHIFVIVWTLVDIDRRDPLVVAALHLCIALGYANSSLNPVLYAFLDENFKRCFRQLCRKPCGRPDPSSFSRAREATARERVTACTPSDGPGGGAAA

[6] = species: Homo sapiens; experiment: Selectivity ratio of Ki for displacement of [3H]-diprenorphine from recombinant human DOR transiently expressed in HEK293 cell membranes to Ki for displacement of [3H]-diprenorphine from recombinant human KOR transiently expressed in HEK293 cell membranes; procedure, shortened: as §1
[7] = target: T1, Kappa-type opioid receptor; experiment: Binding affinity to recombinant human KOR transiently expressed in CHOK1 cells at 50 nM measured 20 mins post compound washout by TIRF microscopic analysis relative to control; type: cell-based
Procedure, shortened: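 CHO-K1 cells transiently expressing human KOR, 24 h post-transfection; incubated 20 min at 37 °C with 50 nM fluorescent ligand in complete medium, then washed on-stage with fresh imaging buffer. TIRF images of the same cell taken every minute over 20 min; cell ROI intensity compared with pre-wash image, bleaching control included; triplicate experiments.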

[8] = target: T1, Kappa-type opioid receptor; experiment: Displacement of [3H]-diprenorphine from recombinant human KOR transiently expressed in HEK293 cell membranes measured after 60 mins; procedure, shortened: as §1
[9] = target: T1, Kappa-type opioid receptor; experiment: Inverse agonist activity at recombinant human KOR transiently expressed in HEK293T cells co-expressing G-alphaqi assessed as reduction in dynorphin A-stimulated inositol phosphate accumulation measured after 180 mins by HTRF assay; type: functional, cell-based
[10] = target: T1, Kappa-type opioid receptor; experiment: Binding affinity to recombinant human KOR expressed in CHOK1 cells assessed as time of KOR colocalization in cell surface at 10 nM by single molecule microscopic analysis; type: cell-based
Procedure, shortened: (§2)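 Human KOR transiently expressed in CHO-K1 cells, labelled 4 h post-transfection with Cy5 probe (10 nM) and Cy3 probe (100 nM), rapid wash, TIRF single-molecule imaging at 20 °C in HEPES buffer pH 7.3. Particles tracked automatically; observed co-localization durations deconvolved (Lucy-Richardson) against a CD86-SNAP (SiR-labelled) non-interacting control.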

[11] = target: T1, Kappa-type opioid receptor; experiment: Binding affinity to recombinant human KOR expressed in CHOK1 cells assessed as compound-coupled receptor mobility by measuring distribution in immobile phase at 100 nM measured after 20 mins by TIRF-SMM based TA-MSD analysis; type: cell-based
Procedure, shortened: (§3)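 Wild-type human KOR transiently transfected into CHO-K1 cells (Lipofectamine 2000); labelled 4 h post-transfection with probe at 100 nM for 20 min, washed in HEPES imaging buffer pH 7.3 and imaged by TIRF at 20 °C. Trajectories from automated particle tracking; time-averaged MSD of individual trajectories fitted to obtain diffusion coefficient and assign motion class.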

[12] = target: T1, Kappa-type opioid receptor; experiment: Binding affinity to recombinant human KOR expressed in CHOK1 cells assessed as compound-coupled receptor mobility by measuring distribution in super diffusion phase at 100 nM measured after 20 mins by TIRF-SMM based TA-MSD analysis; type: cell-based; procedure, shortened: as §3
[13] = target: T1, Kappa-type opioid receptor; experiment: Binding affinity to recombinant human KOR expressed in CHOK1 cells assessed as time of KOR colocalization in cell surface at 100 nM by single molecule microscopic analysis; type: cell-based; procedure, shortened: as §2
[14] = target: T1, Kappa-type opioid receptor; experiment: Binding affinity to recombinant human KOR expressed in CHOK1 cells assessed as compound-coupled receptor mobility by measuring distribution in sub-diffusion phase at 100 nM measured after 20 mins by TIRF-SMM based TA-MSD analysis; type: cell-based; procedure, shortened: as §3
[15] = target: T1, Kappa-type opioid receptor; experiment: Binding affinity to recombinant human KOR expressed in CHOK1 cells assessed as compound-coupled receptor mobility by measuring distribution in normal diffusion phase at 100 nM measured after 20 mins by TIRF-SMM based TA-MSD analysis; type: cell-based; procedure, shortened: as §3

Structure (SMILES)	Kd [1] [nM]	Ratio Ki [2]	Activity [3]	Ki [4] [nM]	Ki [5] [nM]	Ratio Ki [6]	Activity [7] [%]	Ki [8] [nM]	Activity [9]	TIME [10] [h]	Activity [11] [%]	Activity [12] [%]	TIME [13] [h]	Activity [14] [%]	Activity [15] [%]
CN1/C(=C/C=C/C=C/C2=[N+](CCCCCC(=O)NCCCNC(=N)Nc3ccc4[nH]c5c(c4c3)C[C@@]3(O)[C@H]4Cc6ccc(O)c7c6[C@@]3(CCN4CC3CC3)[C@H]5O7)c3ccc(S(=O)(=O)[O-])cc3C2(C)C)C(C)(C)c2cc(S(=O)(=O)O)ccc21	9.5	29	inactive	40	39	28	> 90	1.4	Active	< 2.78e-05	–	–	–	–	–
CN1/C(=C/C=C/C=C/C2=[N+](CCCCCC(=O)NCC(=O)NCC(=O)NCCCNC(=N)Nc3ccc4[nH]c5c(c4c3)C[C@@]3(O)[C@H]4Cc6ccc(O)c7c6[C@@]3(CCN4CC3CC3)[C@H]5O7)c3ccc(S(=O)(=O)[O-])cc3C2(C)C)C(C)(C)c2cc(S(=O)(=O)O)ccc21	–	91	inactive	100	106	100	> 90	1.1	inactive	–	–	–	–	–	–
CN1/C(=C/C=C/C=C/C2=[N+](CCCCCC(=O)NCC(=O)NCC(=O)NCC(=O)NCC(=O)NCCCNC(=N)Nc3ccc4[nH]c5c(c4c3)C[C@@]3(O)[C@H]4Cc6ccc(O)c7c6[C@@]3(CCN4CC3CC3)[C@H]5O7)c3ccc(S(=O)(=O)[O-])cc3C2(C)C)C(C)(C)c2cc(S(=O)(=O)O)ccc21	4.8	74	inactive	133	193	107	> 90	1.8	inactive	–	–	–	–	–	–
CN1/C(=C/C=C/C2=[N+](CCCCCC(=O)NCCCNC(=N)Nc3ccc4[nH]c5c(c4c3)C[C@@]3(O)[C@H]4Cc6ccc(O)c7c6[C@@]3(CCN4CC3CC3)[C@H]5O7)c3ccc(S(=O)(=O)[O-])cc3C2(C)C)C(C)(C)c2cc(S(=O)(=O)O)ccc21	18.8	44	inactive	380	31	4	–	8.6	Active	–	16	8	< 2.78e-05	25	51
CN1/C(=C/C=C/C2=[N+](CCCCCC(=O)NCC(=O)NCC(=O)NCC(=O)NCC(=O)NCCCNC(=N)Nc3ccc4[nH]c5c(c4c3)C[C@@]3(O)[C@H]4Cc6ccc(O)c7c6[C@@]3(CCN4CC3CC3)[C@H]5O7)c3ccc(S(=O)(=O)[O-])cc3C2(C)C)C(C)(C)c2cc(S(=O)(=O)O)ccc21	–	34	inactive	110	280	88	–	3.2	inactive	–	–	–	–	–	–
